{
  "source": "ChEMBL document CHEMBL5029189",
  "about": "“Development of a 1,2,4-Triazole-Based Lead Tankyrase Inhibitor: Part II” (J Med Chem, 2021)",
  "key": {"COLO 320DM [1]": {"system": "COLO 320DM", "assay": "Inhibition of Wnt/beta-catenin signaling pathway in human COLO 320DM cells assessed as reduction in APCDD1 level qRT-PCR analysis", "type": "cell-based", "conditions": "dose 0.1-100 nM"}, "COLO 320DM [2]": {"system": "COLO 320DM", "assay": "Inhibition of Wnt/beta-catenin signaling pathway in human COLO 320DM cells assessed as reduction in DKK1 level qRT-PCR analysis", "type": "cell-based", "conditions": "dose 0.1-100 nM"}, "COLO 320DM [3]": {"system": "COLO 320DM", "assay": "Inhibition of Wnt/beta-catenin signaling pathway in human COLO 320DM cells assessed as reduction in AXIN2 level qRT-PCR analysis", "type": "cell-based", "conditions": "dose 0.1-100 nM"}, "COLO 320DM [4]": {"system": "COLO 320DM", "assay": "Inhibition of Wnt/beta-catenin signaling pathway in human COLO 320DM cells assessed as reduction in nuclear beta-catenin level at 0.1 to 100 nM by immunoblot analysis", "type": "cell-based", "conditions": "dose 0.1-100 nM"}, "COLO 320DM [5]": {"system": "COLO 320DM", "assay": "Inhibition of Wnt/beta-catenin signaling pathway in human COLO 320DM cells assessed as reduction in cytoplasmic beta-catenin level at 0.1 to 100 nM by immunoblot analysis", "type": "cell-based", "conditions": "dose 0.1-100 nM"}, "COLO 320DM [6]": {"system": "COLO 320DM", "assay": "Inhibition of Wnt/beta-catenin signaling pathway in human COLO 320DM cells assessed as stabilization of AXIN2 at 0.1 to 100 nM by immunoblot analysis", "type": "cell-based", "conditions": "dose 0.1-100 nM"}, "COLO 320DM [7]": {"system": "COLO 320DM", "assay": "Inhibition of Wnt/beta-catenin signaling pathway in human COLO 320DM cells assessed as reduction in NKD1 level qRT-PCR analysis", "type": "cell-based", "conditions": "dose 0.1-100 nM"}, "Salmonella typhimurium [8]": {"system": "Salmonella typhimurium", "assay": "Genotoxicity in Salmonella typhimurium TA98 in presence of rat liver S9 fraction by Ames test", "type": "toxicity, organism-based", "conditions": "salmonella enterica subsp. enterica serovar typhimurium"}, "Salmonella typhimurium [9]": {"system": "Salmonella typhimurium", "assay": "Genotoxicity in Salmonella typhimurium TA100 in presence of rat liver S9 fraction by Ames test", "type": "toxicity, organism-based", "conditions": "salmonella enterica subsp. enterica serovar typhimurium"}, "[10]": {"target": "T1, Nuclear receptor subfamily 1 group I member 2 (Homo sapiens, UniProt O75469)", "T1 sequence (O75469 whole entry)": "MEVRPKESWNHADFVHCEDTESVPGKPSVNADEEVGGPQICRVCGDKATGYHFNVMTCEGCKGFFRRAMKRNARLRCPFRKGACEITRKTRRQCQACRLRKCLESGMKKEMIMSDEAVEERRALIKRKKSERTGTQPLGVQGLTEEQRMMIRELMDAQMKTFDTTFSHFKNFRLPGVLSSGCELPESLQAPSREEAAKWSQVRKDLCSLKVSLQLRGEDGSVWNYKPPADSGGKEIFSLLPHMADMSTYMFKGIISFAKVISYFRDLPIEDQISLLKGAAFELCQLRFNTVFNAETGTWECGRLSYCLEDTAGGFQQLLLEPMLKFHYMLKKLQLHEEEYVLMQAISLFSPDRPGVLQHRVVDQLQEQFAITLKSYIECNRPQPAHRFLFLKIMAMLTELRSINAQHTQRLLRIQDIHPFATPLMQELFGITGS", "assay": "Inhibition of PXR (unknown origin) at 100 uM"}, "COLO 320DM [11]": {"system": "COLO 320DM", "assay": "Inhibition of Wnt/beta-catenin signaling pathway in human COLO 320DM cells assessed as stabilization of AXIN1 at 0.1 to 100 nM by immunoblot analysis", "type": "cell-based", "conditions": "dose 0.1-100 nM"}, "COLO 320DM [12]": {"system": "COLO 320DM", "assay": "Inhibition of Wnt/beta-catenin signaling pathway in human COLO 320DM cells assessed as effect on TNKS1/2 level by immunoblot analysis", "type": "cell-based", "conditions": "dose 0.1-100 nM"}, "[13]": {"assay": "Inhibition of Wnt/beta-catenin signaling pathway in HEK293T cells incubated for 24 hrs by dual-Glo luciferase assay", "type": "cell-based", "conditions": "Homo sapiens, HEK-293T", "method_in_brief": "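Luciferase-based WNT/β-catenin pathway reporter in human HEK293 cells, run as in earlier work with a reference tankyrase inhibitor included. Each concentration tested in triplicate. IC50 derived by curve fitting, with T/F-tests applied to the fit.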"}, "[14]": {"assay": "Apparent permeability across apical to basolateral side in human Caco-2 cells at 10 uM incubated for 120 mins by LC-MS/MS analysis", "type": "ADME, cell-based"}, "[15]": {"assay": "Metabolic stability in human liver microsomes assessed as intrinsic clearance measured per mg protein incubated up to 60 mins in presence of NADPH by UPLC-MS/MS analysis", "type": "ADME, Microsome", "conditions": "read-out: […]"}, "[16]": {"assay": "Metabolic stability in mouse liver microsomes assessed as intrinsic clearance measured per mg protein incubated up to 60 mins in presence of NADPH by UPLC-MS/MS analysis", "type": "ADME, Microsome", "conditions": "read-out: CLH"}},
  "note": "Active and inactive are the calls of the source. No cut-off for these calls is given here.",
  "data": [
    {"smiles": "CCOc1ccc(-c2nnc([C@H]3C[C@H](NC(=O)c4cccc5nccnc45)C3)n2-c2ccccc2F)nc1", "values": [
      {"measurement": "inhibition", "setting": "COLO 320DM [1]", "value": "Dose-Dependent Effect"},
      {"measurement": "inhibition", "setting": "COLO 320DM [2]", "value": "Dose-Dependent Effect"},
      {"measurement": "inhibition", "setting": "COLO 320DM [3]", "value": "Dose-Dependent Effect"},
      {"measurement": "inhibition", "setting": "COLO 320DM [4]", "value": "Active"},
      {"measurement": "inhibition", "setting": "COLO 320DM [5]", "value": "Active"},
      {"measurement": "inhibition", "setting": "COLO 320DM [6]", "value": "Active"},
      {"measurement": "inhibition", "setting": "COLO 320DM [7]", "value": "Dose-Dependent Effect"},
      {"measurement": "Activity", "setting": "Salmonella typhimurium [8]", "value": "Non-Toxic"},
      {"measurement": "Activity", "setting": "Salmonella typhimurium [9]", "value": "Non-Toxic"},
      {"measurement": "IC50", "setting": "[10]", "value": "Not Active"},
      {"measurement": "inhibition", "setting": "COLO 320DM [11]", "value": "Active"},
      {"measurement": "inhibition", "setting": "COLO 320DM [12]", "value": "Dose-Dependent Effect"}
    ]},
    {"smiles": "CCOc1ccc(-c2nnc([C@H]3C[C@H](NC(=O)c4ccnc5cccnc45)C3)n2-c2ccccc2F)nc1", "values": [
      {"measurement": "IC50", "setting": "[13]", "value": 0.63, "unit": "nM"}
    ]},
    {"smiles": "CCOc1ccc(-c2nnc([C@H]3C[C@H](NC(=O)c4ccnc5cc(F)cnc45)C3)n2-c2ccccc2F)nc1", "values": [
      {"measurement": "IC50", "setting": "[13]", "value": 0.17, "unit": "nM"}
    ]},
    {"smiles": "CCOc1ccc(-c2nnc([C@H]3C[C@H](NC(=O)c4ccccn4)C3)n2-c2ccccc2F)nc1", "values": [
      {"measurement": "Papp A→B at 2 h, 10 µM", "setting": "[14]", "value": 39.5, "unit": "×10⁻⁶ cm/s"},
      {"measurement": "microsomal CLint", "setting": "[15]", "value": "< 5", "unit": "µL/min/mg"},
      {"measurement": "microsomal CLint", "setting": "[16]", "value": 27, "unit": "µL/min/mg"},
      {"measurement": "Activity", "setting": "Salmonella typhimurium [8]", "value": "Non-Toxic"},
      {"measurement": "Activity", "setting": "Salmonella typhimurium [9]", "value": "Non-Toxic"}
    ]}
  ]
}
